From ChEMBL document CHEMBL4406880, “Design, synthesis, and bioactivity of dihydropyrimidine derivatives as kinesin spindle protein inhibitors” (Bioorg Med Chem, 2019)

Key:
Assay type in all cases: functional
SN12C = experiment: Growth inhibition of human SN12C cells assessed as growth percentage at 10 uM incubated for 48 hrs by sulforhodamine B assay relative to control; details: read-out: Activity
Summary of the method: (§1)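 NCI-60 single-dose screen. Cells were grown in RPMI 1640 with 5% FBS and 2 mM L-glutamine and plated at 5,000–40,000 cells/well. After an overnight preincubation at 37 °C in 5% CO2, compound was added at a final 10 µM from a DMSO stock, with DMSO/PBS controls. After 48 h, cells were TCA-fixed and stained with 0.4% SRB, and absorbance was read at 515 nm. Growth is given as a percentage of untreated control.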

SF-295 = experiment: Growth inhibition of human SF295 cells assessed as growth percentage at 10 uM incubated for 48 hrs by sulforhodamine B assay relative to control; details: SF-295, 48 h, read-out: Activity; summary of the method: as §1
PC-3 = experiment: Growth inhibition of human PC3 cells assessed as growth percentage at 10 uM incubated for 48 hrs by sulforhodamine B assay relative to control; details: PC-3, 48 h, read-out: Activity; summary of the method: as §1
UACC-62 = experiment: Growth inhibition of human UACC62 cells assessed as growth percentage at 10 uM incubated for 48 hrs by sulforhodamine B assay relative to control; details: UACC-62, 48 h, read-out: Activity; summary of the method: as §1
A498 = experiment: Growth inhibition of human A498 cells assessed as growth percentage at 10 uM incubated for 48 hrs by sulforhodamine B assay relative to control; details: A498, 48 h, read-out: Activity
Summary of the method: (§2)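 NCI-60 one-dose screen: cells in RPMI 1640 with 5% FBS and 2 mM L-glutamine, plated at 5,000–40,000 cells/well and preincubated 24 h at 37 °C, 5% CO2. Compound is added from a DMSO stock to a final 10 µM and incubated 48 h. Cells are TCA-fixed and stained with sulforhodamine B, read at 515 nm. Output is % growth versus untreated control, with a time-zero plate.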

NCI/ADR-RES = experiment: Growth inhibition of human NCI/ADR-RES cells assessed as growth percentage at 10 uM incubated for 48 hrs by sulforhodamine B assay relative to control; details: read-out: Activity
Summary of the method: (§3)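 NCI-60 one-dose screen. Cells in RPMI 1640 with 5% FBS and 2 mM L-glutamine, seeded at 5,000–40,000 cells/well according to doubling time, and preincubated overnight at 37 °C, 5% CO2. A time-zero plate was TCA-fixed at drug addition. Compound from DMSO stock, final 10 µM, 48 h; DMSO vehicle controls. Fixation with TCA, 10% final (16% for suspension cells). SRB stain, Tris solubilization, A515. Result given as % growth versus untreated cells.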

HCT-116 = experiment: Growth inhibition of human HCT116 cells assessed as growth percentage at 10 uM incubated for 48 hrs by sulforhodamine B assay relative to control; details: HCT-116, 48 h, read-out: Activity; summary of the method: as §2
ACHN = experiment: Growth inhibition of human ACHN cells assessed as growth percentage at 10 uM incubated for 48 hrs by sulforhodamine B assay relative to control; details: read-out: Activity; summary of the method: as §2
HOP-92 = experiment: Growth inhibition of human HOP92 cells assessed as growth percentage at 10 uM incubated for 48 hrs by sulforhodamine B assay relative to control; details: HOP-92, 48 h, read-out: Activity; summary of the method: as §3
KM12 = experiment: Growth inhibition of human KM12 cells assessed as growth percentage at 10 uM incubated for 48 hrs by sulforhodamine B assay relative to control; details: KM12, 48 h, read-out: Activity; summary of the method: as §3
EKVX = experiment: Growth inhibition of human EKVX cells assessed as growth percentage at 10 uM incubated for 48 hrs by sulforhodamine B assay relative to control; details: read-out: Activity; summary of the method: as §2
SK-MEL-28 = experiment: Growth inhibition of human SK-MEL-28 cells assessed as growth percentage at 10 uM incubated for 48 hrs by sulforhodamine B assay relative to control; details: SK-MEL-28, 48 h, read-out: Activity; summary of the method: as §1
MDA-MB-231 = experiment: Growth inhibition of human MDA-MB-231 cells assessed as growth percentage at 10 uM incubated for 48 hrs by sulforhodamine B assay relative to control; details: MDA-MB-231, 48 h, read-out: Activity; summary of the method: as §3
CAKI-1 = experiment: Growth inhibition of human Caki1 cells assessed as growth percentage at 10 uM incubated for 48 hrs by sulforhodamine B assay relative to control; details: CAKI-1, 48 h, read-out: Activity; summary of the method: as §2
MDA-MB-435 = experiment: Growth inhibition of human MDA-MB-435 cells assessed as growth percentage at 10 uM incubated for 48 hrs by sulforhodamine B assay relative to control; details: MDA-MB-435, 48 h, read-out: Activity; summary of the method: as §3
OVCAR-3 = experiment: Growth inhibition of human OVCAR3 cells assessed as growth percentage at 10 uM incubated for 48 hrs by sulforhodamine B assay relative to control; details: OVCAR-3, 48 h, read-out: Activity; summary of the method: as §3
SW-620 = experiment: Growth inhibition of human SW620 cells assessed as growth percentage at 10 uM incubated for 48 hrs by sulforhodamine B assay relative to control; details: SW-620, 48 h, read-out: Activity; summary of the method: as §1
OVCAR-5 = experiment: Growth inhibition of human OVCAR5 cells assessed as growth percentage at 10 uM incubated for 48 hrs by sulforhodamine B assay relative to control; details: OVCAR-5, 48 h, read-out: Activity; summary of the method: as §1
HCT-15 = experiment: Growth inhibition of human HCT15 cells assessed as growth percentage at 10 uM incubated for 48 hrs by sulforhodamine B assay relative to control; details: HCT-15, 48 h, read-out: Activity; summary of the method: as §2
CCRF-CEM = experiment: Growth inhibition of human CCRF-CEM cells assessed as growth percentage at 10 uM incubated for 48 hrs by sulforhodamine B assay relative to control; details: read-out: Activity; summary of the method: as §2
RPMI-8226 = experiment: Growth inhibition of human RPMI8226 cells assessed as growth percentage at 10 uM incubated for 48 hrs by sulforhodamine B assay relative to control; details: RPMI-8226, 48 h, read-out: Activity; summary of the method: as §1
Malme-3M = experiment: Growth inhibition of human MALME-3M cells assessed as growth percentage at 10 uM incubated for 48 hrs by sulforhodamine B assay relative to control; details: read-out: Activity; summary of the method: as §3
OVCAR-4 = experiment: Growth inhibition of human OVCAR4 cells assessed as growth percentage at 10 uM incubated for 48 hrs by sulforhodamine B assay relative to control; details: OVCAR-4, 48 h, read-out: Activity; summary of the method: as §3
HOP-62 = experiment: Growth inhibition of human HOP62 cells assessed as growth percentage at 10 uM incubated for 48 hrs by sulforhodamine B assay relative to control; details: HOP-62, 48 h, read-out: Activity; summary of the method: as §3
K562 = experiment: Growth inhibition of human K562 cells assessed as growth percentage at 10 uM incubated for 48 hrs by sulforhodamine B assay relative to control; details: K562, 48 h, read-out: Activity; summary of the method: as §3
HT-29 = experiment: Growth inhibition of human HT-29 cells assessed as growth percentage at 10 uM incubated for 48 hrs by sulforhodamine B assay relative to control; details: HT-29, 48 h, read-out: Activity; summary of the method: as §3
A549 = experiment: Growth inhibition of human A549/ATCC cells assessed as growth percentage at 10 uM incubated for 48 hrs by sulforhodamine B assay relative to control; details: A549, 48 h, read-out: Activity; summary of the method: as §2

Row | Structure (SMILES) | growth at 10 µM (SN12C) [%] | growth at 10 µM (SF-295) [%] | growth at 10 µM (PC-3) [%] | growth at 10 µM (UACC-62) [%] | growth at 10 µM (A498) [%] | growth at 10 µM (NCI/ADR-RES) [%] | growth at 10 µM (HCT-116) [%] | growth at 10 µM (ACHN) [%] | growth at 10 µM (HOP-92) [%] | growth at 10 µM (KM12) [%] | growth at 10 µM (EKVX) [%] | growth at 10 µM (SK-MEL-28) [%] | growth at 10 µM (MDA-MB-231) [%] | growth at 10 µM (CAKI-1) [%] | growth at 10 µM (MDA-MB-435) [%] | growth at 10 µM (OVCAR-3) [%] | growth at 10 µM (SW-620) [%] | growth at 10 µM (OVCAR-5) [%] | growth at 10 µM (HCT-15) [%] | growth at 10 µM (CCRF-CEM) [%] | other results
1 | CC(=O)C1=C(C)NC(=O)NC1c1ccc2c(c1)OCO2 (racemic) | 102 | 106 | 99 | 98.9 | 120 | 106 | 108 | 108 | 102 | 110 | 101 | 115 | 102 | 91.4 | 105 | 115 | 104 | 102 | 106 | 98.5 | growth at 10 µM (RPMI-8226): 103%; growth at 10 µM (Malme-3M): 104%; growth at 10 µM (OVCAR-4): 108%; growth at 10 µM (HOP-62): 103%; growth at 10 µM (K562): 104%; growth at 10 µM (HT-29): 104%; growth at 10 µM (A549): 103%
2 | CC1=C(C(=O)c2ccccc2)C(c2ccc3c(c2)OCO3)NC(=S)N1 (racemic) | 51.4 | 51.2 | 61.5 | 51.6 | -12.5 | 43.3 | 20.1 | 45.5 | 92.3 | 20 | 73.5 | 70.9 | 79.1 | 35.6 | -49.5 | 12.9 | 24.2 | 72.5 | 33.7 | 41.2 | growth at 10 µM (RPMI-8226): 44%; growth at 10 µM (Malme-3M): 54.5%; growth at 10 µM (OVCAR-4): 82.3%; growth at 10 µM (HOP-62): 51.8%; growth at 10 µM (K562): 24.6%; growth at 10 µM (HT-29): 18.5%; growth at 10 µM (A549): 40.3%
3 | CC(=O)C1=C(C)NC(=S)NC1c1ccc2c(c1)OCO2 (racemic) | 104 | 104 | 98.1 | 98.6 | 115 | 112 | 104 | 103 | 92.5 | 109 | 106 | 116 | 104 | 91.9 | 103 | 109 | 106 | 101 | 108 | 101 | growth at 10 µM (RPMI-8226): 105%; growth at 10 µM (Malme-3M): 108%; growth at 10 µM (OVCAR-4): 103%; growth at 10 µM (HOP-62): 104%; growth at 10 µM (K562): 98.6%; growth at 10 µM (HT-29): 106%; growth at 10 µM (A549): 105%
4 | CC(=O)N1C(=S)NC(C)=C(C(=O)OC(C)C)C1c1ccc2c(c1)OCO2 (racemic) | 93.1 | 99.4 | 87.2 | 95.6 | 114 | 103 | 93.8 | 106 | 78.1 | 99.7 | 99.7 | 111 | 88.9 | 97.2 | 102 | 109 | 102 | 107 | 99.3 | 81.5 | growth at 10 µM (RPMI-8226): 73.9%; growth at 10 µM (Malme-3M): 98.4%; growth at 10 µM (OVCAR-4): 100%; growth at 10 µM (HOP-62): 88.5%; growth at 10 µM (K562): 83.2%; growth at 10 µM (HT-29): 105%; growth at 10 µM (A549): 99.4%
